ChEMBL document CHEMBL3867431, “Synthesis and structure-activity relationships of novel arylpiperazines as potent antagonists of α1-adrenoceptor” (Eur J Med Chem, 2016)

Experiments:
[1] = target: T1, Alpha-1A adrenergic receptor (Homo sapiens, UniProt P35348); assay: Displacement of [3H]prazosin from human alpha1A-adrenoceptor expressed in CHO cell membranes measured after 30 mins
T1 sequence (P35348 whole entry): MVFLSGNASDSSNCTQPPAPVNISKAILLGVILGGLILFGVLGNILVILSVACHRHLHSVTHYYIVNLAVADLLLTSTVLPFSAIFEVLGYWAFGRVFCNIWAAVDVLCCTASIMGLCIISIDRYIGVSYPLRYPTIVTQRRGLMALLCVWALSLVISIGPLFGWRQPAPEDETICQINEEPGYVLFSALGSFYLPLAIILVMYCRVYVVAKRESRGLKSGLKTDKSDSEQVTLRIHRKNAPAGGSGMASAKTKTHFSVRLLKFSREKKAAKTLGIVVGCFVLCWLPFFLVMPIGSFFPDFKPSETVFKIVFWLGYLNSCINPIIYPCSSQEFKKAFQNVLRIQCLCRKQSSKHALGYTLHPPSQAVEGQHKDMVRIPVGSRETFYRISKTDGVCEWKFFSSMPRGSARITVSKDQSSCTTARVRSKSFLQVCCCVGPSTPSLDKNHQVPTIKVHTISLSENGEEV
Method in brief: (§1)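 Membranes (30 µg protein) from stably transfected CHO cells, each expressing one human α1 subtype, incubated 30 min at 25 °C in 50 mM Tris-HCl pH 7.4 with 0.1-0.4 nM [3H]prazosin and competitor 1 pM-10 µM. Nonspecific binding defined with 10 µM phentolamine. Filtration over PEI-treated filters. Ki from IC50 via Cheng-Prusoff; 2-3 experiments in triplicate.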

[2] = target: T2, Alpha-1B adrenergic receptor (Homo sapiens, UniProt P35368); assay: Displacement of [3H]prazosin from human alpha1B-adrenoceptor expressed in CHO cell membranes measured after 30 mins; method in brief: as §1
T2 sequence (P35368 whole entry): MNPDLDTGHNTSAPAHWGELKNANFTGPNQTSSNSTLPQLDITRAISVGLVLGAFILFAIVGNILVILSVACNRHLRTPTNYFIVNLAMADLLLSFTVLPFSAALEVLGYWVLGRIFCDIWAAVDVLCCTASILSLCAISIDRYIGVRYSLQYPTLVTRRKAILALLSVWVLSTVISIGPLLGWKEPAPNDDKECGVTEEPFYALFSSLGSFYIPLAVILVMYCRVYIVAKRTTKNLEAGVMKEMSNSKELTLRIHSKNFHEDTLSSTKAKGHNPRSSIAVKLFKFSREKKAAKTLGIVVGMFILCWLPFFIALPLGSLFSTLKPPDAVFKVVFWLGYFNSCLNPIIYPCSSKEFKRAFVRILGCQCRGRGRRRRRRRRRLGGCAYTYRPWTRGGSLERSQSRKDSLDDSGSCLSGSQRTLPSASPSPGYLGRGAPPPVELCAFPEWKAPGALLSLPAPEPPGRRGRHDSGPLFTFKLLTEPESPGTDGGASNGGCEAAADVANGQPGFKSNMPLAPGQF

[3] = target: T3, Alpha-1D adrenergic receptor (Homo sapiens, UniProt P25100); assay: Displacement of [3H]prazosin from human alpha1D-adrenoceptor expressed in CHO cell membranes measured after 30 mins; method in brief: as §1
T3 sequence (P25100 whole entry): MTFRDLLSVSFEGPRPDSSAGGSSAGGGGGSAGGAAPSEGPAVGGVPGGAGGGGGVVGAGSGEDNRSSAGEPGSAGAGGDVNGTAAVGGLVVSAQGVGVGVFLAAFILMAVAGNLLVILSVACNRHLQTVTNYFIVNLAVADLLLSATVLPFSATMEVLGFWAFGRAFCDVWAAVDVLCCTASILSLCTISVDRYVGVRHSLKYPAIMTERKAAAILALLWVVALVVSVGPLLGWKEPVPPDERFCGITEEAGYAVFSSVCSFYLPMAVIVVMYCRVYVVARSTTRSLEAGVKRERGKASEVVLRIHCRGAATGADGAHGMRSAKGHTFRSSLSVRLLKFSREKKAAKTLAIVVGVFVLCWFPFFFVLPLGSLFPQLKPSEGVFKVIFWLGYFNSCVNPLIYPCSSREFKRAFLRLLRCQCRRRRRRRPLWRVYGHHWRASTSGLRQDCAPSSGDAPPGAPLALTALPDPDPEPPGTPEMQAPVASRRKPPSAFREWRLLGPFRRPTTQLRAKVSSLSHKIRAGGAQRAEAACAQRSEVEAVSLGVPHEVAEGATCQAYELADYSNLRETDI

[4] = target: T4, Alpha-1A adrenergic receptor (Rattus norvegicus) (UniProt P43140); assay: Antagonist activity at alpha1A-adrenoceptor in Wistar rat prostatic vas deference assessed as inhibition of (-)-NE-induced contractions preincubated for 60 mins before (-)-NE challenge measured after 45 mins
T4 sequence (whole entry): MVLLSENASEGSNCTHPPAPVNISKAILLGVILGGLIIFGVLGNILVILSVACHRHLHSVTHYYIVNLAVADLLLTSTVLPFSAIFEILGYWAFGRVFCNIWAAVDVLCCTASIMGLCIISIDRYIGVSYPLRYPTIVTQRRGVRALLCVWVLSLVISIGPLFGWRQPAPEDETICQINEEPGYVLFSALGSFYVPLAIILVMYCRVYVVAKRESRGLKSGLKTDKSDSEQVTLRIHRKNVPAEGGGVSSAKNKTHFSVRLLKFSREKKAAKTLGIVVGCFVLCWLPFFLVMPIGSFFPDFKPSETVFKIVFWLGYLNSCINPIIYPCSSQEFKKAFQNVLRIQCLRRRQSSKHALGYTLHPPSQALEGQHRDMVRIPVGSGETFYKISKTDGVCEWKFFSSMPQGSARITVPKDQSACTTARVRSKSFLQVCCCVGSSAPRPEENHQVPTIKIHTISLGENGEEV
Method in brief: (§2)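 Male Wistar rats (275-300 g); prostatic vas deferens segments (2 cm) under 0.35 g tension at 37 °C in Tyrode with cocaine, aerated 5% CO2/95% O2. Tissue primed twice with 10 µM (-)-NE, then a cumulative isotonic (-)-NE curve. Antagonist equilibrated 60 min before a repeat curve. Line 1 gives pKB = log(DR-1) - log[B] at one or two concentrations; line 4 gives pA2 from Schild plot, slope constrained to -1. Mean ± SE, 4-5 experiments.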

[5] = target: T5, Alpha-1B adrenergic receptor (Rattus norvegicus, UniProt P15823); assay: Antagonist activity at alpha1B-adrenoceptor in Wistar rat spleen assessed as inhibition of phenylphrine-induced contractions measured after 30 mins in presence of (+/-)-propranolol hydrochloride; settings: 0.5 h
T5 sequence (P15823 whole entry): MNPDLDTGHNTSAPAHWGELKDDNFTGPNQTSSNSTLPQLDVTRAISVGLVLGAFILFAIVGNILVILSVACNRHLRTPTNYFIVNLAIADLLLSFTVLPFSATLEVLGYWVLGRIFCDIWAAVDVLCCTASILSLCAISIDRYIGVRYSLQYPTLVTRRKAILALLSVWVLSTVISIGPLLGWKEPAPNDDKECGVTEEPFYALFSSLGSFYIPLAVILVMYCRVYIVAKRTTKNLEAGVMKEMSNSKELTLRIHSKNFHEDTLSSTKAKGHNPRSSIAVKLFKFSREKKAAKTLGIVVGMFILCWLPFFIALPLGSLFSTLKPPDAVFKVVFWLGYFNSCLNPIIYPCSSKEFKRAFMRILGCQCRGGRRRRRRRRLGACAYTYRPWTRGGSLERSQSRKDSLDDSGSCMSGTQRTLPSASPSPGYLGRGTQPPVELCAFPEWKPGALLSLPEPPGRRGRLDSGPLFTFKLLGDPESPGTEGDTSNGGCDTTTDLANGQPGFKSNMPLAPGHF
Method in brief: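 Male Wistar rat spleen strips in Krebs-type solution at 37 °C with (±)-propranolol 4 µM, under 1 g resting tension, equilibrated 2 h. Cumulative isometric phenylephrine curves at 30 min intervals; first discarded, second used as control, then a curve after 30 min antagonist incubation. pKB = log(DR-1) - log[B] from ED50 ratio. Mean ± SE, 4-5 experiments.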

[6] = target: T6, Alpha-1D adrenergic receptor (Rattus norvegicus) (UniProt P23944); assay: Antagonist activity at alpha1D-adrenoceptor in Wistar rat thoracic aorta assessed as inhibition of (-)-NE-induced contractions preincubated for 60 mins before (-)-NE challenge measured after 1 hr in presence of normetanephrine hydrochloride and (+/-)-propranolol hydrochloride
T6 sequence (whole entry): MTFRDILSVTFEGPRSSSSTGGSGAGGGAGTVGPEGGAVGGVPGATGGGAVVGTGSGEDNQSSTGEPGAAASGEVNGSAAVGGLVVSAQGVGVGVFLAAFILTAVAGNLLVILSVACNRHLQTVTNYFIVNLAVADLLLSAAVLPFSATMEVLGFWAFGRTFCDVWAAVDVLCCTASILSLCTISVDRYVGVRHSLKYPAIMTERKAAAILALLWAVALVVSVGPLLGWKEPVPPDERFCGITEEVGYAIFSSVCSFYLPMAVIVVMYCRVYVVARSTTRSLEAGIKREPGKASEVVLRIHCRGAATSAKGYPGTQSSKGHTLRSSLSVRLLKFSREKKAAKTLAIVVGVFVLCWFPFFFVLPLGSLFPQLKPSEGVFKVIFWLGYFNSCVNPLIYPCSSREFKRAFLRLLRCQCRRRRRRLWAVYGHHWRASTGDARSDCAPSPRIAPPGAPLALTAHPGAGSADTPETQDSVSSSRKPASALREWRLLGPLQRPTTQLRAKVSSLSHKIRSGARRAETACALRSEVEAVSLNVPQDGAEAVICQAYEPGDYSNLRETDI
Method in brief: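 Male Wistar rat thoracic aorta strips, endothelium rubbed off and checked by loss of 100 µM acetylcholine relaxation after 1 µM (-)-NE contraction. Krebs solution, 1 g tension, at least 2 h equilibration. Isometric cumulative (-)-NE curves at 1 h intervals; third used as control, fourth after 60 min antagonist. pKB from the ED50 dose ratio. Mean ± SE, 4-5 experiments.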

[7] = target: T7, Alpha-1A adrenergic receptor (Rattus norvegicus, UniProt P43140); assay: Competitive antagonist activity at alpha1A-adrenoceptor in Wistar rat prostatic vas deference assessed as inhibition of (-)-NE-induced contractions preincubated for 60 mins before (-)-NE challenge measured after 45 mins by Schild plot analysis; settings: read-out: pA2 (converted); method in brief: as §2
T7 sequence (P43140 whole entry): T4 sequence (whole entry)

SMILES | Ki [1] | Ki [2] | Ki [3] | pKb [4] | pKb [5] | pKb [6] | Kb [7]
COc1cccc(CCN2CCN(c3ccccc3OC(C)C)CC2)c1 | 2.75 nM | 13.8 nM | 1.32 nM | 8.87 | 8.92 | 9.46 | –
CC(C)Oc1ccccc1N1CCN(CCc2ccc3c(c2)OCO3)CC1 | 0.389 nM | 12.9 nM | 1.74 nM | 8.27 | 8.03 | 8.33 | 4.17 nM
COc1ccc(CCN2CCN(c3ccccc3OC(C)C)CC2)cc1OC | 2 nM | 10.5 nM | 1.35 nM | 9.55 | 8.74 | 9.12 | –
CCOc1ccccc1N1CCN(CCc2cccc(OC)c2)CC1 | 2.95 nM | 25.1 nM | 2.57 nM | 8.39 | 8.13 | 8.11 | –
COc1ccccc1N1CCN(CCc2ccc3c(c2)OCO3)CC1 | 3.47 nM | 5.25 nM | 1.26 nM | 8.47 | 8.11 | 8.57 | –
COc1ccc(CCN2CCN(c3ccccc3OC(C)C)CC2)cc1 | 2.24 nM | 14.8 nM | 3.09 nM | – | – | – | –
CC(C)Oc1ccccc1N1CCN(CCc2ccccc2)CC1 | 5.01 nM | 77.6 nM | 4.57 nM | 8.29 | 7.94 | 8.59 | –
CCOc1ccccc1N1CCN(CCc2ccc(OC)c(OC)c2)CC1 | 2.09 nM | 15.8 nM | 0.603 nM | 9.1 | 8.89 | 8.79 | –
COc1ccccc1N1CCN(CCc2ccccc2)CC1 | 31.6 nM | 91.2 nM | 16.6 nM | 7.76 | 7.82 | 8.5 | –
CCOc1ccccc1N1CCN(CCc2ccc(OC)cc2)CC1 | 1.12 nM | 10.2 nM | 1.35 nM | 8.89 | 7.91 | 8.23 | –
CCOc1ccccc1N1CCN(CCc2ccc3c(c2)OCO3)CC1 | 1.12 nM | 5.37 nM | 1.51 nM | 9.09 | 8.85 | 8.84 | –
